Measured values collected from several papers.
Each line is one published result; the experiments were not run side by side.
Observed: cell growth or viability

Structure (SMILES)	cell line	method	time	IC50 [µM]
CC(C(=O)n1nnc2ccccc21)c1cccc(C(OC(=O)n2nnc3ccccc32)c2ccccc2)c1 (stereo not shown)	L1210	–	48 h	38
COc1ccc2c(c1)NC(=O)CN2c1nc(Cl)nc2c1COC2	MDA-MB-453	MTS	72 h	0.0193
C[C@@H]1C[C@H](O)[C@]2(O)O[C@@H]3C[C@@]4(C=O)[C@@H](CC[C@@H]5[C@@H]4CC[C@]4(C)[C@@H](C6=CC(=O)OC6)CC[C@]54O)C[C@H]3O[C@@H]2O1	L6	resazurin	72 h	7.5
CC(C(=O)NCCc1ccccc1)c1cccc(C(OC(=O)NCCc2ccccc2)c2ccccc2)c1 (stereo not shown)	L1210	–	48 h	8.2
CC(C)=CCOc1c2occc2cc2ccc(=O)oc12	COLO 205	MTT	72 h	> 100
COc1ccc(N(C)c2nc(Cl)nc3cccnc23)cc1F	MDA-MB-453	MTS	72 h	0.0042
COc1cc(C(=O)c2cc3c(-c4ccccc4)c(O)ccc3o2)cc(OC)c1OC	L1210	–	48 h	> 50
CS(=O)(=O)c1ccc(S(=O)(=O)N2CCc3[nH]c4ccccc4c3C2)cc1	L6	–	–	> 250
COc1cccc2c1C(=O)c1c(O)c3c(c(O)c1C2=O)C[C@@](O)(C(C)=O)C[C@@H]3O[C@H]1C[C@H](N)[C@H](O)[C@H](C)O1	GISTT1	resazurin	72 h	< 0.07
Cc1n[nH]cc1-c1cc2nc([C@@H]3CC4CCN3CC4)[nH]c(=O)c2s1	COLO 205	MTT	–	0.0367
COc1cc(C(=O)c2sc3ccccc3c2N)cc(OC)c1OC	L1210	–	48 h	0.35
CC(C(=O)NOCc1ccccc1)c1cccc(C(OC(=O)NOCc2ccccc2)c2ccccc2)c1 (stereo not shown)	L1210	–	48 h	9.7
C[C@@H]1C[C@@]2(N=CCS2)[C@]2(O)O[C@@H]3C[C@@]4(C=O)[C@@H](CC[C@@H]5[C@@H]4CC[C@]4(C)[C@@H](C6=CC(=O)OC6)CC[C@]54O)C[C@H]3O[C@@H]2O1	L6	resazurin	72 h	6.17
CC(C(=O)N1CCCCC1)c1cccc(C(OC(=O)N2CCCCC2)c2ccccc2)c1 (stereo not shown)	L1210	–	48 h	15
C[C@H]1O[C@@H](O[C@H]2[C@@H](O)C[C@H](O[C@H]3[C@@H](O)C[C@H](O[C@H]4CC[C@@]5(C)[C@H](CC[C@@H]6[C@@H]5C[C@@H](O)[C@]5(C)[C@@H](C7=CC(=O)OC7)CC[C@]65O)C4)O[C@@H]3C)O[C@@H]2C)C[C@H](O)[C@@H]1O	GISTT1	resazurin	72 h	0.16
CC(C(=O)NC1CCCCC1)c1cccc(C(OC(=O)NC2CCCCC2)c2ccccc2)c1 (stereo not shown)	FM3A	–	48 h	15
Cc1c2oc3c(C)ccc(C(=O)N[C@@H]4C(=O)N[C@H](C(C)C)C(=O)N5CCC[C@H]5C(=O)N(C)CC(=O)N(C)[C@@H](C(C)C)C(=O)O[C@@H]4C)c3nc-2c(C(=O)N[C@@H]2C(=O)N[C@H](C(C)C)C(=O)N3CCC[C@H]3C(=O)N(C)CC(=O)N(C)[C@@H](C(C)C)C(=O)O[C@@H]2C)c(N)c1=O	GISTT1	resazurin	72 h	0.07
CC(C(=O)NC1CCCC1)c1cccc(C(OC(=O)NC2CCCC2)c2ccccc2)c1 (stereo not shown)	L1210	–	48 h	9.8
N.N.[Cl][Pt][Cl]	NCI-H460	MTT	72 h	2
